Experimental data of several laboratories.
Compare with care: the assays were run in different laboratories.
BRD7: Bromodomain-containing protein 7 (BRD7, Homo sapiens, UniProt Q9NPI1)
SIRT6: NAD-dependent protein deacylase sirtuin-6 (SIRT6, Homo sapiens, UniProt Q8N6T7)
PBK: Lymphokine-activated killer T-cell-originated protein kinase (PBK, Homo sapiens, UniProt Q96KB5)

| SMILES | target | test | conditions | endpoint | result |
| --- | --- | --- | --- | --- | --- |
| Cn1c2c(c3ccc(Cl)c(Cl)c31)C(C#N)C(C)(C)NC2=O (stereo not shown) | Serine/threonine-protein kinase VRK1 (VRK1, Homo sapiens, UniProt Q99986) | thermal stability, DSF | 10 µM | ΔTm | 0.1 °C |
| Cc1ccc(C(=O)NCc2ccsc2)cc1C#Cc1cn(C(C)C)c2ncnc(N)c12 | [Pyruvate dehydrogenase (acetyl-transferring)] kinase isozyme 4, mitochondrial (PDK4, Homo sapiens, UniProt Q16654) | enzyme activity, inhibitor | 1 µM | activity vs control | 119% |
| C[S+]([O-])c1ccc(-c2nc(-c3ccncc3)c(-c3ccc(F)cc3)[nH]2)cc1 (stereo not shown) | BRD7 | thermal stability, DSF | 10 µM | ΔTm | 0.34 °C |
| NS(=O)(=O)c1ccc(Nc2nc(-c3ccc(F)cc3)c3ccccc3n2)cc1 | BRD7 | binding, competition with immobilised ligand | 1 µM | remaining binding | 76% |
| NC(=O)c1ccc(C(=O)NOCc2cccc(Cl)c2)cc1 | SIRT6 | enzyme activity, inhibitor, fluorescence | 100 µM | inhibition | 80.2% |
| CC/C(=N\NC(=O)NCc1cccc(O)c1)c1ccc(O)c(C)c1O | ALK tyrosine kinase receptor (ALK, Homo sapiens, UniProt Q9UM73, G1269A) | enzyme activity, inhibitor | 0.1 µM | inhibition | 0.4% |
| Cc1ccc(C(=O)Nc2ccc(CN3CCN(C)CC3)c(C(F)(F)F)c2)cc1C#Cc1cnc2cccnn12 | Serine/threonine-protein kinase TNNI3K (TNNI3K, Homo sapiens, UniProt Q59H18) | cell-free assay | 23.5 nM | remaining signal | 50% |
| NC(=O)c1ccc(C(=O)NOCc2ccccc2Cl)cc1 | SIRT6 | enzyme activity, inhibitor, fluorescence | 100 µM | inhibition | 78.2% |
| N#CC1c2c([nH]c3c(Cl)c(Cl)ccc23)C(=O)NC12CCCCC2 (racemic) | PBK | thermal stability, DSF | 10 µM | ΔTm | 0.8 °C |
| Nc1nonc1-n1cc(C(=O)N/N=C/c2ccccc2C(=O)O)nn1 | SIRT6 | enzyme activity, inhibitor, fluorescence | 100 µM | remaining activity | 84.2% |
| COc1ccc(Sc2ccc(CONC(=O)c3ccc(C(N)=O)cc3)cc2C(F)(F)F)cc1 | SIRT6 | enzyme activity, inhibitor, fluorescence | 100 µM | inhibition | 97.4% |
| Nc1nonc1-n1cc(C(=O)N/N=C/c2cccnc2)nn1 | SIRT6 | enzyme activity, inhibitor, fluorescence | 100 µM | remaining activity | 26% |
| Cn1c2c(c3ccc(Cl)c(Cl)c31)C(C#N)C1(CCOCC1)NC2=O (stereo not shown) | PBK | thermal stability, DSF | 10 µM | ΔTm | -0.4 °C |
| Nc1nonc1-n1cc(C(=O)N/N=C/c2ccc(O)c(O)c2O)nn1 | SIRT6 | enzyme activity, inhibitor, fluorescence | 100 µM | remaining activity | 51.3% |
| NC(=O)c1ccc(C(=O)NOCc2cccc(C(F)(F)F)c2)cc1 | SIRT6 | enzyme activity, inhibitor, fluorescence | 100 µM | inhibition | 92.1% |
| Nc1ncnc2occ(-c3ccc(NC(=O)Nc4cc(C(F)(F)F)ccc4F)cc3)c12 | ALK tyrosine kinase receptor (ALK, Homo sapiens, UniProt Q9UM73, C1156Y) | cell-free assay | 20 µM | remaining signal | 1.1% |
| Cn1c2c(Cl)c(Cl)ccc2c2cc[nH]c(=O)c21 | PBK | thermal stability, DSF | 10 µM | ΔTm | -0.6 °C |
| Nc1nonc1-n1cc(C(=O)N/N=C/c2ccc(O)cc2)nn1 | SIRT6 | enzyme activity, inhibitor, fluorescence | 100 µM | remaining activity | 34.5% |
| NC(=O)c1ccc(C(=O)NOCc2ccc(Sc3ccc(F)cc3)c(C(F)(F)F)c2)cc1 | SIRT6 | enzyme activity, inhibitor, fluorescence | 100 µM | inhibition | 90.2% |
| CCC1(CC)NC(=O)c2c(c3ccc(Cl)c(Cl)c3n2C)C1C#N (stereo not shown) | PBK | thermal stability, DSF | 10 µM | ΔTm | 0 °C |
| NC(=O)c1ccc(C(=O)NOCc2ccc(Sc3ccc(Cl)cc3)c(C(F)(F)F)c2)cc1 | SIRT6 | enzyme activity, inhibitor, fluorescence | 100 µM | inhibition | 95% |
| Nc1nonc1-n1cc(C(=O)N/N=C/c2ccccc2)nn1 | SIRT6 | enzyme activity, inhibitor, fluorescence | 100 µM | remaining activity | 38.9% |
| O=C(Nc1ccc(S(=O)(=O)N2CCC(Cl)CC2)cc1)c1ccc([N+](=O)[O-])o1 | Voltage-dependent L-type calcium channel subunit alpha-1C (Cacna1c, Rattus norvegicus, UniProt P22002) | cell-free assay | 10 µM | inhibition | 6% |
| CN1CCC2(CC1)NC(=O)c1c(c3ccc(Cl)c(Cl)c3n1C)C2C#N (racemic) | PBK | thermal stability, DSF | 10 µM | ΔTm | -0.2 °C |
| NS(=O)(=O)c1ccc(C(=O)NOCc2ccccc2)cc1 | SIRT6 | enzyme activity, inhibitor, fluorescence | 100 µM | inhibition | 47.4% |
